# Results as given in ChEMBL document CHEMBL4017532, “Multifunctional Hybrid Compounds Derived from 2-(2,5-Dioxopyrrolidin-1-yl)-3-methoxypropanamides with Anticonvulsant and Antinociceptive Properties” (J Med Chem, 2017).
# Calls of active or inactive are those of the source.
# Tests used:
# Mus musculus [1] = test: Anticonvulsant activity in Albino Swiss CD-1 mouse assessed as protection against 6 Hz current-induced seizure at 100 mg/kg, ip pretreated up to 2 hrs followed by 6 Hz current induction for 3 secs relative to control; assay type: functional
# Mus musculus [2] = test: Anticonvulsant activity in Albino Swiss CD-1 mouse assessed as protection against maximal electroshock-induced seizures by measuring time to peak effect at 100 mg/kg, ip pretreated up to 2 hrs followed by 50 Hz current induction for […]; assay type: functional
# Mus musculus [3] = test: Anticonvulsant activity in ip dosed Albino Swiss CD-1 mouse assessed as protection against 32 mA current-induced seizure treated up to 2 hrs prior to 6-Hz current induction measured at time to peak effect; assay type: functional; conditions: Swiss CD-1, ip
# [4] = Neurotoxicity in ip dosed Albino Swiss CD-1 mouse assessed as induction of motor impairment measured up to 60 secs by chimney test; assay type: toxicity, organism-based; conditions: in vivo
# Procedure, shortened: (§1)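 Acute neurological toxicity after ip dosing (1% Tween 80 suspension) was assessed in the mouse chimney test. TD50 with 95% confidence limits was derived by probit analysis. Protective index is TD50 from the chimney test divided by ED50 from the MES, scPTZ or 6 Hz test.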
# Mus musculus [5] = test: Protection index, ratio of TD50 for neurotoxicity in ip dosed Albino Swiss CD-1 mouse to ED50 for ip dosed Albino Swiss CD-1 mouse model of 6 Hz-induced siezures; procedure, shortened: as §1
# Mus musculus [6] = test: Anticonvulsant activity in ip dosed Albino Swiss CD-1 mouse assessed as protection against maximal electroshock-induced seizures pretreated up to 2 hrs followed by 50 Hz current induction for […] measured at time to peak effect; assay type: functional; conditions: Swiss CD-1, ip
# Mus musculus [7] = test: Protection index, ratio of TD50 for neurotoxicity in ip dosed Albino Swiss CD-1 mouse to ED50 for ip dosed maximal electroshock induced seizure Albino Swiss CD-1 mouse; procedure, shortened: as §1
# [8] = Retention time of the compound by LC-MS method
# Liver [9] = test: Drug level in human liver microsomes treated with 1-{1-[4-(4-Trifluoromethylphenyl)piperazin-1-yl]-3-methoxy-1-oxopropan-2-yl}pyrrolidine-2,5-dione preincubated for 5 mins followed by NADPH addition measured after 2 hrs by LC-MS method; assay type: ADME, microsome
# Mus musculus [10] = test: Anticonvulsant activity in Albino Swiss CD-1 mouse assessed as protection against 6 Hz current-induced seizure at 100 mg/kg, ip pretreated up to 0.5 hrs followed by 6 Hz current induction for 3 secs relative to control; assay type: functional
# Cytochrome P450 3A4 = Cytochrome P450 3A4 (Homo sapiens, UniProt P08684); test: Inhibition of human CYP3A4 assessed as reduction in luciferin-PPXE conversion to D-luciferin at 12.5 to 25 uM by luminescence assay; assay type: ADME
# Procedure, shortened: (§2)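 P450-Glo luminescence assays used recombinant human CYP3A4 or CYP2D6 with conversion of luciferin-PPXE to D-luciferin. Ketoconazole (CYP3A4) and quinidine (CYP2D6) served as reference inhibitors.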
# Cytochrome P450 2D6 = Cytochrome P450 2D6 (Homo sapiens, UniProt P10635); test: Inhibition of human CYP2D6 assessed as reduction in luciferin-PPXE conversion to D-luciferin at 12.5 to 25 uM by luminescence assay; assay type: ADME; procedure, shortened: as §2
# Mus musculus [11] = test: Anticonvulsant activity in Albino Swiss CD-1 mouse assessed as inhibition of pentylenetetrazole-induced seizures at 100 mg/kg, ip administered up to 2 hrs prior to PTZ induction measured after 30 mins relative to control; assay type: functional; design: scale not given: the % may be the effect or the level left
# Mus musculus [12] = test: Anticonvulsant activity in Albino Swiss CD-1 mouse assessed as protection against maximal electroshock-induced seizures at 100 mg/kg, ip pretreated up to 2 hrs followed by 50 Hz current induction for […] relative to control; assay type: functional
# Liver [13] = test: Drug level in human liver microsomes treated with 1-{1-[4-(3-Trifluoromethylphenyl)piperazin-1-yl]-3-methoxy-1-oxopropan-2-yl}pyrrolidine-2,5-dione preincubated for 5 mins followed by NADPH addition measured after 2 hrs by LC-MS method; assay type: ADME, microsome
# Liver [14] = test: Drug level in human liver microsomes treated with 1-{1-[4-(3-Chlorophenyl)piperazin-1-yl]-3-methoxy-1-oxopropan-2-yl}pyrrolidine-2,5-dione preincubated for 5 mins followed by NADPH addition measured after 2 hrs by LC-MS method; assay type: ADME, microsome
# Mus musculus [15] = test: Analgesic activity in Albino Swiss CD-1 mouse assessed as increase in pain response latency administered at 4 mg/kg, ip treated up to 90 mins prior to tet by hot plate assay; assay type: functional, organism-based
# Procedure, shortened: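 Adult male Albino Swiss CD-1 mice (18−25 g), 6−12 per group, each used once. Drug given ip suspended in 1% aqueous Tween 80; vehicle controls received Tween 80. Mice were put back on the hot plate at 15, 30, 45, 60 and 90 min after dosing, and latency to pain reaction was recorded. Data are means ± SEM, analysed by ANOVA with post hoc tests.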
# Mus musculus [16] = test: Anticonvulsant activity in Albino Swiss CD-1 mouse assessed as inhibition of pentylenetetrazole-induced seizures by measuring time to peak effect at 100 mg/kg, ip administered up to 2 hrs prior to PTZ induction measured for 30 mins; assay type: functional
# Mus musculus [17] = test: Antinociceptive activity in Albino Swiss CD-1 mouse assessed as inhibition of formalin-induced neurogenic pain response at 100 mg/kg, ip administered 30 mins before formalin injection measured up to 5 mins relative to control; assay type: functional; conditions: Swiss CD-1, ip
# Procedure, shortened: (§3)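 Male CD-1 mice were given test agents ip 30 min before subcutaneous intraplantar formalin. Doses were 12.5, 25 or 50 mg/kg, or 100, 150 or 200 mg/kg for the reference. Vehicle was 1% Tween 80 at 10 mL/kg. Paw licking time was recorded in phase I (0–5 min) and phase II (15–30 min). Data are mean ± SEM of 8–10 mice, by Dunnett's test. ED50 was obtained by log-probit analysis with 95% confidence limits.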
# Mus musculus [18] = test: Antinociceptive activity in Albino Swiss CD-1 mouse assessed as inhibition of formalin-induced neurogenic pain response at 150 mg/kg, ip administered 30 mins before formalin injection measured up to 5 mins relative to control; assay type: functional; conditions: Swiss CD-1, ip; procedure, shortened: as §3
# Mus musculus [19] = test: Antinociceptive activity in Albino Swiss CD-1 mouse assessed as inhibition of formalin-induced neurogenic pain response at 200 mg/kg, ip administered 30 mins before formalin injection measured up to 5 mins relative to control; assay type: functional; conditions: Swiss CD-1, ip; procedure, shortened: as §3
# Mus musculus [20] = test: Antinociceptive activity in Albino Swiss CD-1 mouse assessed as inhibition of capsaicin-induced nociception by measuring time spent licking injected paw at 200 mg/kg, ip administered 30 mins mins prior to capsaicin challenge measured for 5 mins relative to control; assay type: functional; conditions: Swiss CD-1, ip
# Procedure, shortened: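 Mice (male CD-1, 18–25 g) were pretreated ip 30 min before intraplantar capsaicin. Doses were 25, 50 or 100 mg/kg, or 100, 150 or 200 mg/kg for the reference. Vehicle was 1% Tween 80 at 10 mL/kg. Duration of nociceptive response was scored over 5 min after injection. Data are mean ± SEM of 8–10 mice, by one-way ANOVA with Dunnett's test against vehicle.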
# Mus musculus [21] = test: Antiallodynic activity in oxaliplatin-induced Albino Swiss CD-1 mouse model of peripheral neuropathy assessed as elevation in pain sensitivity threshold at 50 mg/kg, ip administered 30 mins prior to oxaliplatin challenge relative to control; assay type: functional
# Procedure, shortened: (§4)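 Male CD-1 mice, 18–25 g, that had developed oxaliplatin-induced tactile allodynia were dosed ip 30 min before testing. Doses were 25, 50 or 100 mg/kg, or 50, 100 or 150 mg/kg for the reference. Vehicle was 1% aqueous Tween 80. Paw-withdrawal force was measured by von Frey filaments. Data are mean ± SEM, analysed by repeated-measures ANOVA with Dunnett's test against oxaliplatin plus vehicle mice.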
# Mus musculus [22] = test: Antiallodynic activity in oxaliplatin-induced Albino Swiss CD-1 mouse model of peripheral neuropathy assessed as elevation in pain sensitivity threshold at 100 mg/kg, ip administered 30 mins prior to oxaliplatin challenge relative to control; assay type: functional; procedure, shortened: as §4
# Mus musculus [23] = test: Antiallodynic activity in oxaliplatin-induced Albino Swiss CD-1 mouse model of peripheral neuropathy assessed as elevation in pain sensitivity threshold at 150 mg/kg, ip administered 30 mins prior to oxaliplatin challenge relative to control; assay type: functional; procedure, shortened: as §4
# Mus musculus [24] = test: Analgesic activity in Albino Swiss CD-1 mouse assessed as increase in pain response latency administered at 150 mg/kg, ip treated up to 90 mins prior to tet by hot plate assay; assay type: functional, organism-based
# Procedure, shortened: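 Male CD-1 mice, 18–25 g, 6–12 per group, given test agents as 1% aqueous Tween 80 suspension ip. Doses were 50, 100 or 150 mg/kg, with morphine hydrochloride at 4 mg/kg as reference. Mice were placed on the hot plate 15, 30, 45, 60 and 90 min after dosing, and latency to pain reaction was recorded.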
# Chain of Cytochrome P450 3A4 (P08684 whole entry): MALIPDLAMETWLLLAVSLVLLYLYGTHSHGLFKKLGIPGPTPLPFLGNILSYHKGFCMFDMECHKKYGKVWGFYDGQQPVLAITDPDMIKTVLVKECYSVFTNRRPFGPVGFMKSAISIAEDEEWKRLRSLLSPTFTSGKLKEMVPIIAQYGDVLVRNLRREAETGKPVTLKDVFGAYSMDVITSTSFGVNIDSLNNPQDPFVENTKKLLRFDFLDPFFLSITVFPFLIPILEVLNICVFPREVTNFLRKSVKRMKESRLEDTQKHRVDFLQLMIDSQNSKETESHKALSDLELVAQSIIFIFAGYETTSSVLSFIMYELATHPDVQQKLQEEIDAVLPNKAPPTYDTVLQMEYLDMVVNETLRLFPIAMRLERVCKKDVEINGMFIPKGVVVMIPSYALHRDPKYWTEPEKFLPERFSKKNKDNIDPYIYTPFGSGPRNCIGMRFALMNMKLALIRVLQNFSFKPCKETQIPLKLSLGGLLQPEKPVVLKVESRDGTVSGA
# Chain of Cytochrome P450 2D6 (P10635 whole entry): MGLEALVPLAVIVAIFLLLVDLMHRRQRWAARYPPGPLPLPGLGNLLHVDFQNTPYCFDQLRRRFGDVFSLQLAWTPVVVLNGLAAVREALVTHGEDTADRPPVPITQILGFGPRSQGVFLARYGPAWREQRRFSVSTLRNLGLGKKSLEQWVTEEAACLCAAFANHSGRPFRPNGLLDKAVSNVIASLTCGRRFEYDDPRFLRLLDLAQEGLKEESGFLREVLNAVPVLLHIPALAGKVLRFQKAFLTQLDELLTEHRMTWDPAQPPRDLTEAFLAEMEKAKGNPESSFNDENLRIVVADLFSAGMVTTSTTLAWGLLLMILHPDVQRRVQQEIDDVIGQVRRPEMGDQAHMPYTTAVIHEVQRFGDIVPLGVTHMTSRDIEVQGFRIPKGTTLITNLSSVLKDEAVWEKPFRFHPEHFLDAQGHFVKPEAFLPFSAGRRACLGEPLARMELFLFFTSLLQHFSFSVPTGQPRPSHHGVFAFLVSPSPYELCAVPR
SMILES,Activity (Mus musculus [1]),Time (Mus musculus [2]) [h],ED50 (Mus musculus [3]) [mg/kg],TD50 at 1 min [4] [mg/kg],Ratio TD50/ED50 (Mus musculus [5]),other results
COCC(C(=O)N1CCN(c2ccc(C)cc2)CC1)N1C(=O)CCC1=O (stereo unspecified),<=75%,0.25,21.1,204,9.6,
COC[C@H](C(=O)N1CCN(c2ccc(C(F)(F)F)cc2)CC1)N1C(=O)CCC1=O,,0.25 to 1,21.1 to 22.1,167 to 194,8 - 9.2,ED50 (Mus musculus [6]): 80.9 to 88.9 mg/kg; Ratio TD50/ED50 (Mus musculus [7]): 1.9 - 2.1
COCC(C(=O)N1C=CN(c2ccc(C(F)(F)F)cc2)CC1)N1C(=O)CCC1=O (stereo unspecified),,,,,,Retention time [8]: 6.23 min; Drug metabolism (Liver [9]): Metabolite_Detected
COCC(C(=O)N1CCN(C)CC1)N1C(=O)CCC1=O (stereo unspecified),<=75%,0.25,68.2,> 500,>7.3,
COC[C@@H](NC(C)=O)C(=O)NCc1ccccc1 [LACOSAMIDE],,0.5,6.4,33.7,5.3,ED50 (Mus musculus [6]): 9.4 mg/kg; Ratio TD50/ED50 (Mus musculus [7]): 3.6
O=C(C(CO)N1C(=O)CCC1=O)N1CCN(c2ccc(C(F)(F)F)cc2)CC1 (stereo unspecified),,,,,,Efficacy (Mus musculus [10]): 50%
COCC(C(=O)N1CCN(c2cccc(C(F)(F)F)c2)CC1)N1C(=O)CCC1=O (stereo unspecified),<=75%,,,,,Retention time [8]: 6.08 min; inhibition (INH) (Cytochrome P450 3A4): Not Active; inhibition (INH) (Cytochrome P450 2D6): Not Active; Activity (Mus musculus [11]): 50%
COCC(C(=O)N1CCN(c2cccc(C)c2)CC1)N1C(=O)CCC1=O (stereo unspecified),<=75%,0.25,47.7,213,4.5,Activity (Mus musculus [12]): <=75%
COCC(C(=O)N1CCN(c2cccc(OC)c2)CC1)N1C(=O)CCC1=O (stereo unspecified),<=75%,0.25,> 100,,,
COCC(C(=O)N1C=CN(c2cccc(C(F)(F)F)c2)CC1)N1C(=O)CCC1=O (stereo unspecified),,,,,,Retention time [8]: 6.33 min; Drug metabolism (Liver [13]): Metabolite_Detected
COCC(C(=O)N1CCN(c2cccc(Cl)c2Cl)CC1)N1C(=O)CCC1=O (stereo unspecified),<=75%,0.25 to 0.5,38 to 54.7,224 to 261,4.8 - 5.9,
O=C(C(CO)N1C(=O)CCC1=O)N1CCN(c2cccc(C(F)(F)F)c2)CC1 (stereo unspecified),,,,,,Efficacy (Mus musculus [10]): 50%
COCC(C(=O)N1C=CN(c2cccc(Cl)c2)CC1)N1C(=O)CCC1=O (stereo unspecified),,,,,,Retention time [8]: 6.04 min; Drug metabolism (Liver [14]): Metabolite_Detected
COCC(C(=O)N1CCN(c2ccc(F)cc2)CC1)N1C(=O)CCC1=O (stereo unspecified),<=75%,0.25,71.4,306,4.3,
CN1CC[C@]23c4c5ccc(O)c4O[C@H]2[C@@H](O)C=C[C@H]3[C@H]1C5,,,,,,Activity (Mus musculus [15]): Active
CCC1(C)CC(=O)NC1=O (stereo unspecified) [ETHOSUXIMIDE],,0.25,222,722,3.2,ED50 (Mus musculus [6]): > 500 mg/kg; Time (Mus musculus [16]): 0.25 h
COCC(C(=O)N1CCN(c2ccc(Cl)cc2)CC1)N1C(=O)CCC1=O (stereo unspecified),<=75%,0.25 to 1,45.5 to 77,180 to 208,2.4 - 4.6,
COC[C@@H](C(=O)N1CCN(c2ccc(C(F)(F)F)cc2)CC1)N1C(=O)CCC1=O,,0.25 to 0.5,37.9 to 49.2,243 to 246,5 - 6.4,ED50 (Mus musculus [6]): > 120 mg/kg
CCCC(CCC)C(=O)O [VALPROIC ACID],,0.5,,373,,Time (Mus musculus [16]): 0.5 h; inhibition in vivo at 100 mg/kg (Mus musculus [17]): 15.7%; inhibition in vivo at 150 mg/kg (Mus musculus [18]): 25.8%; inhibition in vivo at 200 mg/kg (Mus musculus [19]): 29.2%; inhibition in vivo at 200 mg/kg (Mus musculus [20]): 42.2%; Activity (Mus musculus [21]): 105%; Activity (Mus musculus [22]): 121%; Activity (Mus musculus [23]): 151.5%; Activity (Mus musculus [24]): inactive
CC[C@@H](C(N)=O)N1CCCC1=O [LEVETIRACETAM],,1,,> 500,>33.8,ED50 (Mus musculus [6]): > 500 mg/kg
COCC(C(=O)N1CCN(c2cccc(Cl)c2)CC1)N1C(=O)CCC1=O (stereo unspecified),<=75%,0.25 to 0.5,26.1 to 32.7,192 to 226,6.9 - 7.3,Retention time [8]: 5.72 min; ED50 (Mus musculus [6]): 79.7 to 87 mg/kg; Activity (Mus musculus [12]): <=75%; Ratio TD50/ED50 (Mus musculus [7]): 2.4 - 2.6; inhibition (INH) (Cytochrome P450 3A4): Not Active
